p-CIP stab down = p/CIP-EGFP fusion destabilizers, primary screen, fluorescence, F442A cells; actives 0.01% (n = 290,000); 16 h; decrease of EGFP signal, % at 10 µM; AID 1984, 2009; Q05BA5;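 active = EGFP signal decrease of at least 30% at 10 µM or well 3 SD below plate mean, unless failing retest; inactive = the rest, including hits failing retest or dose response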
CHOP inh = inhibitors of CHOP promoter induction, primary screen, cell-based, unfolded protein response, luciferase reporter; actives 3.8% (n = 220,000); inhibition, % at 10 µM; CHO-K1 CHOP-promoter luciferase, tunicamycin-induced, 15-18 h;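 active = compounds that reduced the stress-induced luciferase reporter signal by more than about 70% of percent inhibition, limit read from the data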
CHOP UPR activ = activators of apoptotic CHOP UPR arm, primary screen, cell-based, CHO-CHOP luciferase reporter, luminescence, uHTS | AID 449763, 2010 | UPR activation; percent of tunicamycin response over DMSO baseline | activation, % at 10 µM | actives 0.34% (n = 330,000);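 active = at 10 µM dose, activation of 40% or more, normalized to positive control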
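Test system: CHO CHOP reporter cells. Input: 500 CHO-CHOP cells per well. Medium: F12 with 10% FBS. Technique: luciferase luminescence. Measure: percent activation relative to tunicamycin control. Dosing: 10 µM compound, 0.5% DMSO. Timing: 16-18 h cell attachment, then 6 h compound exposure, 37 °C.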
Beta2AR agonist = beta2AR agonists driving receptor internalization, primary screen, cell-based, FAP fluorogen, flow cytometry; Beta-2 adrenergic receptor (Homo sapiens), P07550; Am2.2-beta2AR cells; response, % (concentration not given with the values); actives 0.43% (n = 340,000); AID 504454, 2011;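 active = response above a set limit, near 3 SD of response in nonfluorescent compounds, cut at about 42% in these data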
Target sequence (P07550 whole entry, looked up): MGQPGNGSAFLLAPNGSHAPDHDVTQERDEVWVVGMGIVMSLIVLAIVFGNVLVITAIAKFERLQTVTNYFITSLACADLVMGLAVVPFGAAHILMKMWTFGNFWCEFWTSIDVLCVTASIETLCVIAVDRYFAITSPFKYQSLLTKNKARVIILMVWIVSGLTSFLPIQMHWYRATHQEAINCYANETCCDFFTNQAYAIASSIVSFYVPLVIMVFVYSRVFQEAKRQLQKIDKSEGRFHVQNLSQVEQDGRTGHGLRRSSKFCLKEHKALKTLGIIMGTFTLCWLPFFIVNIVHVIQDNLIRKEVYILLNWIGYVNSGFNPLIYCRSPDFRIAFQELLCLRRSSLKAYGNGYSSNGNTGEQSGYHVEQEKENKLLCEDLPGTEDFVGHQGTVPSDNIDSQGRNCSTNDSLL
Dynein cargo inh = inhibitors of GR-EGFP nuclear translocation, primary screen, dynein cargo transport inhibitor project, imaging, high-content, 3617.4 mouse cells. test concentration mostly 20 µM; stimulated with dexamethasone, 1 µM; stronger effect = lower value. actives 0.47% (n = 220,000). z-score, hits read low;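 active = plate z-score of nuclear minus cytoplasmic receptor signal below a set negative limit, without overly bright fluorescence or cell loss, cut at about -3.5 in these data, passing the limit was not always enough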;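 also: z-score of nuclear minus cytoplasmic ring GR-EGFP intensity difference per well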
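Buffer or medium – tet-free medium with charcoal-stripped serum · Signal – automated 10x imaging of fixed Hoechst-stained cells · Also added – dexamethasone agonist, 1.0 µM final, for 30 min · Incubation – induction 48 h, compound 1 h, agonist 30 min · Read-out – GR-EGFP nuclear translocation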
XBP1 UPR activ = activators of adaptive XBP1 UPR arm, primary screen, cell-based, CHO-XBP1 luciferase reporter, luminescence, uHTS; IRE1-XBP1 UPR activation; percent of tunicamycin response, DMSO as zero; activation, % at 20 µM; actives 0.33% (n = 330,000); AID 463104, 2010;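 active = versus positive control, 20 µM dose yields 30% or more activation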
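Material: IRE1-XBP1 luciferase reporter CHO line / Quantity: one thousand reporter cells per well / Buffer or medium: F12 with 10% serum / Compound: 20 µM single concentration, DMSO 1% / Times: 6 h treatment, 37 °C / Detection: Steady-Glo luciferase glow luminescence, 10 min after reagent addition / Benchmarks: tunicamycin high, DMSO low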
Large screens that a line does not name were inactive. Many of the other results were omitted from the sample, so hits are more common in it than they were.

COc1cccc(/C=N/NC(=O)c2cc3c(OC)cccc3[nH]2)c1O	CHOP inh 92
CCOc1[nH]n(-c2ccccc2)c(=O)c1C=Nc1ccc(C)cc1	CHOP inh 77
CCCCCCSC1=C(C#N)C(c2ccccc2)CC(=O)N1 (stereo unspecified)	CHOP inh 77
CCOC(=O)c1cc(-c2cccc(C(F)(F)F)c2)nc2nc(SC)[nH]c(=O)c12	none
CSc1nc(N2CCN(Cc3ccc4c(c3)OCO4)CC2)c2ccccc2n1	none (no result: CHOP inh, Dynein cargo inh)
CC(NC(=O)COC(=O)C1=COCCO1)C12CC3CC(CC(C3)C1)C2 (stereo unspecified)	none
Nc1cc(-c2ccc(Br)cc2)nn1S(=O)(=O)c1cccc2nsnc12	CHOP inh 86
Cc1cc(NC(=O)COC(=O)C(Nc2ccc(C(F)(F)F)cc2Cl)C(C)C)no1 (stereo unspecified)	CHOP inh 102
CC1CCCCC12NC(=O)N(CC(=O)NCCc1c[nH]c3ccccc13)C2=O (stereo unspecified)	none (no result: p-CIP stab down, CHOP inh, Dynein cargo inh)
CCCCCCCn1c2c(c(=N)c3ccccc31)CCC2	none
O=C(OCC(=O)N1CCCC1)c1ccc(S(=O)(=O)Nc2ccccc2)cc1	none
O=C(CSc1ncnc2c1oc1ccccc12)Nc1cccc(C(F)(F)F)c1	CHOP inh 79
CSc1nc2cc3c(cc2n1C(=O)c1ccc(C)cc1)OCCO3	CHOP inh 90
Cc1ccc(C(=O)CCC(=O)Nc2cccc(C(F)(F)F)c2)cc1C	none (no result: p-CIP stab down, CHOP inh)
Cc1ccc(C)c(N2CCN(C(=O)c3ccc(CSc4nc5ccncc5[nH]4)cc3)CC2)c1	CHOP inh 72
Cc1cccc(NC(=O)C2C3CCC4C(CCC32)C4(Cl)Cl)c1 (stereo unspecified)	CHOP inh 76
CCN1CC(CN(C)Cc2nc(Cc3ccccc3)no2)CC1=O (stereo unspecified)	none
COc1cc(NC(=O)COc2ccccc2Cl)ccc1NC(=O)c1cccs1	none (no result: CHOP inh, Dynein cargo inh)
COc1cc(/C=C(\C#N)c2nc3ccccc3s2)ccc1OCC(=O)Nc1ccccc1	Beta2AR agonist 76.0 (no result: CHOP UPR activ, XBP1 UPR activ)
Cn1c(SCC(=O)N/N=C/c2cccnc2)nnc1-c1ccccc1	none
CN(C(=O)c1ccc(Br)o1)C1(C)CCS(=O)(=O)C1 (stereo unspecified)	none (no result: CHOP inh, Dynein cargo inh)
O=C1CNC(=O)/C1=C\N1CCN(C(c2ccccc2)c2ccccc2)CC1	none
COC(=O)c1c(C(=O)OC)c2cccc3cc(-c4ccccc4)c4ccc1c4n32	CHOP inh 83
Cc1cc(NC(=O)c2cc(-c3ccccn3)nc3ccccc23)no1	none
COc1ccc(-n2nnnc2S(=O)(=O)CC(=O)N2CCCCC2)cc1	Dynein cargo inh -3.9 (no result: CHOP inh)
Cc1ccccc1Oc1cccc(C(=O)/C(C#N)=C/N(C)C)c1	none
CN1C2=C(C#N)C(c3ccccc3)(C(F)(F)F)NC(=O)N2c2ccccc21 (stereo unspecified)	none
COC(=O)c1sc(-c2ccc(Cl)cc2)cc1NC(=O)c1ccccc1C(=O)O	none
C=CCc1cccc(/C=N/NC(=O)CNc2ccccc2)c1O	CHOP inh 88.5
COC(=O)c1ccccc1NC(=O)c1cc(OC)cc(OC)c1	CHOP inh 82
CCC(=O)Nc1c2c(nn1-c1ccc(C)cc1)CS(=O)(=O)C2	none (no result: CHOP inh, Dynein cargo inh)
Cc1cc(C)c2nc(SC(C)C(=O)NCC(=O)Nc3ccc(F)c(F)c3F)cc(C)c2c1 (stereo unspecified)	CHOP inh 92
COC(=O)N/N=C/c1cc(Br)ccc1O	none
COc1ccc(NC(=O)Nc2nnc(-c3cccs3)s2)cc1	CHOP inh 88
S=C(Nc1ccc(Cl)cc1Cl)Nc1ccccc1Oc1ccccc1	CHOP inh 78.5
CC(C)CCNc1ncnc2c1nnn2Cc1ccccc1Cl	CHOP inh 79
Cc1c([N+](=O)[O-])cc(C(=O)Nc2ccc(Cc3ccncc3)cc2)cc1[N+](=O)[O-]	CHOP inh 77.3
c1ccc(Cn2nnc3c(NCc4ccc5c(c4)OCO5)nc(C4CC4)nc32)cc1	none
COc1cccc(/C=N/Nc2ncnc3scc(-c4ccccc4)c23)c1O	CHOP inh 74.7
CCC1(C)Cc2ccccc2-c2nc(-c3ccccc3)oc(=O)c21 (stereo unspecified)	CHOP inh 80
Clc1cccc(NCc2nnc(SCc3ccccc3)o2)c1	CHOP inh 71
CCCCOC(=O)Nc1ccc(N(C)C)cc1	none
COc1ccccc1CNC(=O)C(Cc1c[nH]c2ccccc12)NC(=O)OCc1ccccc1 (stereo unspecified)	none
CC1=C(C#N)C(=O)NC(=O)/C1=C/c1ccc(-c2ccc(S(N)(=O)=O)cc2)o1	none
O=C(CCn1c(=O)c2cccn2c2cccnc21)NCc1cccc(Cl)c1	none (no result: CHOP inh, Dynein cargo inh)
CCS(=O)(=O)N1CCN(S(=O)(=O)c2ccc(S(=O)(=O)NC3CC3)cc2)CC1	none (no result: CHOP inh, Dynein cargo inh)
CC(C)NS(=O)(=O)c1ccc(OCC(=O)N2CCc3ccccc3C2)cc1	CHOP inh 74
N#CC(C#N)=Cc1cn(-c2ncc(C(F)(F)F)cc2Cl)c2ccccc12	Beta2AR agonist 66
CCOc1ccc(NC(=O)Nc2cc(C(C)C)ccc2C)cc1	CHOP inh 93
Cc1cccc(NC(=S)NC(=O)Cc2ccccc2)c1C	none (no result: CHOP inh, Dynein cargo inh)
CCOc1ccc(NC(=O)C2CC(=O)N(CC)C(=Nc3ccc4c(c3)OCO4)S2)cc1 (stereo unspecified)	CHOP inh 72
Cc1sc2nc(C(C)Nc3ccccc3N3CCOCC3)[nH]c(=O)c2c1C (stereo unspecified)	CHOP inh 75
Cc1cccc(N(O)C(=O)Nc2cccc(Cl)c2)c1	none (no result: CHOP inh, Dynein cargo inh)
CCCSc1nc2c(c(=O)[nH]c(=O)n2C)n1Cc1ccc(C)cc1	CHOP inh 81
COc1cc(/C(C)=N/NC(=O)C(O)(c2ccccc2)c2ccccc2)ccc1O	none
COc1ccc(Cl)c2c1[nH]c1nc(SCc3cccnc3)nnc12	CHOP inh 86
